What is called MIC is the lowest concentration found to suppress growth.

The test system of data set [1] is Saccharomyces cerevisiae. Put plainly: Antifungal activity against Saccharomyces cerevisiae AD12345678 in YNPG-proline medium after 24 hrs by microdilution method. It counts as functional. Particulars: AD12345678, 24 h.
Data set [2] has as its system Candida albicans. Put plainly: Antifungal activity against fluconazole resistant Candida albicans isolate B4 overexpressing MDR1 in RPMI-1640 buffered medium after 24 hrs by microdilution method. The data set is classed as functional. As to conditions: Candida albicans, isolate B4, 24 h; read-out: MIC. In outline:
(§1)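 C. albicans cells were grown in 2% glucose, 1% yeast extract, 1% Bacto peptone medium before testing. […] CARE-2 fingerprinting confirmed that each pair is a single strain.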
(Broth dilution looks for growth in wells or tubes with falling amounts of substance.)

The subject of data set [3] is Candida albicans. In words: Antifungal activity against fluconazole resistant Candida albicans isolate Gu5 overexpressing CDR1 and CDR2 in RPMI-1640 buffered medium after 24 hrs by microdilution method. It counts as functional. Particulars: isolate Gu5, 24 h. The method, boiled down:
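C. albicans cells were grown in 2% glucose, 1% yeast extract, 1% Bacto peptone medium before testing. CARE-2 fingerprinting confirmed that each pair is a single strain.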

For data set [4], the system named is Saccharomyces cerevisiae. In words: Prodrug stability in Saccharomyces cerevisiae ADCDR2 expressing Candida albicans CDR2 efflux pump assessed as compound cleavage rate measured per mg of protein. As to conditions: in vivo. It counts as ADME, organism-based.
The subject of data set [5] is Candida albicans. In words: Antifungal activity against fluconazole sensitive Candida albicans isolate B3 in RPMI-1640 buffered medium after 24 hrs by microdilution method. It counts as functional. Particulars: Candida albicans, isolate B3, 24 h; read-out: MIC. In outline: as §1
The subject of data set [6] is Candida albicans. In words: Prodrug stability in fluconazole sensitive Candida albicans isolate B3 assessed as compound cleavage rate measured per mg of protein. It counts as ADME, organism-based. Particulars: in vivo.
In data set [7] the test system is Saccharomyces cerevisiae. In words: Prodrug stability in Saccharomyces cerevisiae ADCDR1 expressing Candida albicans CDR1 efflux pump assessed as compound cleavage rate measured per mg of protein. It counts as ADME, organism-based. Particulars: in vivo.
The subject of data set [8] is Saccharomyces cerevisiae. Put plainly: Prodrug stability in Saccharomyces cerevisiae ADMDR1 expressing Candida albicans MDR1 efflux pump assessed as compound cleavage rate measured per mg of protein. It counts as ADME, organism-based. As to conditions: in vivo.
Data set [9] deals with Saccharomyces cerevisiae. In words: Antifungal activity against Saccharomyces cerevisiae ADCDR2 expressing Candida albicans CDR2 efflux pump in YNPG-proline medium after 24 hrs by microdilution method. The data set is classed as functional. Particulars: ADCDR2, 24 h.
For data set [10], the system named is Candida albicans. Put plainly: Prodrug stability in fluconazole sensitive Candida albicans isolate Gu4 assessed as compound cleavage rate measured per mg of protein. The data set is classed as ADME, organism-based. Particulars: in vivo. In outline: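 Oligopeptides were incubated with cell extracts of the yeast cells, and their hydrolytic enzymes cleaved them. The amino acids released were quantified by the Cd-ninhydrin method.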

Data set [11] relates to Saccharomyces cerevisiae. Put plainly: Drug uptake in Saccharomyces cerevisiae ADCDR2 expressing Candida albicans CDR2 efflux pump at 200 uM pretreated for 10 mins measured after 60 mins by fluorescamine staining. It counts as ADME, organism-based. As to conditions: in vivo, 1 h.
In data set [12] the test system is Candida albicans. Put plainly: Antifungal activity against fluconazole sensitive Candida albicans isolate Gu4 in RPMI-1640 buffered medium after 24 hrs by microdilution method. The data set is classed as functional. As to conditions: Candida albicans, isolate Gu4, 24 h; read-out: MIC. In outline: as §1
Data set [13] relates to Saccharomyces cerevisiae. In words: Drug uptake in Saccharomyces cerevisiae ADMDR1 expressing Candida albicans MDR1 efflux pump at 200 uM pretreated for 10 mins measured after 60 mins by fluorescamine staining. It counts as ADME, organism-based. Particulars: in vivo, 1 h.
The subject of data set [14] is Saccharomyces cerevisiae. In words: Drug uptake in Saccharomyces cerevisiae ADMDR1 at 50 uM pretreated for 10 mins measured after 60 mins by fluorescamine staining in presence of fluconazole. Particulars: in vivo, 1 h.
Data set [15] concerns Saccharomyces cerevisiae. Put plainly: Drug uptake in Saccharomyces cerevisiae ADCDR2 at 200 uM pretreated for 10 mins measured after 60 mins by fluorescamine staining in presence of fluconazole. It counts as ADME, organism-based. Particulars: in vivo, 1 h.
Data set [16] relates to Saccharomyces cerevisiae. Put plainly: Antifungal activity against wild type Saccharomyces cerevisiae ATCC 9763 in YNPG-proline medium after 24 hrs by microdilution method. The data set is classed as functional. Particulars: ATCC 9763, 24 h.
The subject of data set [17] is Saccharomyces cerevisiae. Put plainly: Drug uptake in Saccharomyces cerevisiae ADCDR1 expressing Candida albicans CDR1 efflux pump at 200 uM pretreated for 10 mins measured after 60 mins by fluorescamine staining. It counts as ADME, organism-based. Particulars: in vivo, 1 h.
Data set [18] has as its system Saccharomyces cerevisiae. In words: Prodrug stability in wild type Saccharomyces cerevisiae ATCC 9763 assessed as compound cleavage rate measured per mg of protein. The data set is classed as ADME, organism-based. As to conditions: in vivo.
For data set [19], the system named is Saccharomyces cerevisiae. In words: Drug uptake in Saccharomyces cerevisiae AD12345678 at 200 uM pretreated for 10 mins measured after 60 mins by fluorescamine staining. It counts as ADME, organism-based. As to conditions: in vivo, 1 h.
For data set [20], the system named is Saccharomyces cerevisiae. Put plainly: Antifungal activity against Saccharomyces cerevisiae ADCDR1 expressing Candida albicans CDR1 efflux pump in YNPG-proline medium after 24 hrs by microdilution method. The data set is classed as functional. Particulars: ADCDR1, 24 h.
Data set [21] deals with Candida albicans. Put plainly: Prodrug stability in wild type Candida albicans 10261 assessed as compound cleavage rate measured per mg of protein. As to conditions: in vivo. It counts as ADME, organism-based.
The test system of data set [22] is Saccharomyces cerevisiae. Put plainly: Drug uptake in Saccharomyces cerevisiae ADCDR1 at 200 uM pretreated for 10 mins measured after 60 mins by fluorescamine staining in presence of fluconazole. The data set is classed as ADME, organism-based. As to conditions: in vivo, 1 h.
The subject of data set [23] is Candida albicans. In words: Antifungal activity against wild type Candida albicans 10261 in RPMI-1640 buffered medium after 24 hrs by microdilution method. It counts as functional. As to conditions: Candida albicans, 10261, 24 h; read-out: MIC. In outline:
as §1

The test system of data set [24] is Saccharomyces cerevisiae. Put plainly: Drug uptake in Saccharomyces cerevisiae AD12345678 at 200 uM pretreated for 10 mins measured after 60 mins by fluorescamine staining in presence of fluconazole. It counts as ADME, organism-based. As to conditions: in vivo, 1 h.
The subject of data set [25] is Saccharomyces cerevisiae. Put plainly: Prodrug stability in Saccharomyces cerevisiae AD12345678 assessed as compound cleavage rate measured per mg of protein. The data set is classed as ADME, organism-based. Particulars: in vivo.
In data set [26] the test system is Saccharomyces cerevisiae. In words: Antifungal activity against Saccharomyces cerevisiae ADMDR1 expressing Candida albicans MDR1 efflux pump in YNPG-proline medium after 24 hrs by microdilution method. The data set is classed as functional. As to conditions: ADMDR1, 24 h.
Data set [27] concerns Saccharomyces cerevisiae. Put plainly: Antifungal activity against Saccharomyces cerevisiae AD12345678 in YNPG medium containing 1 mg/ml […] after 24 hrs by microdilution method. The data set is classed as functional. Particulars: AD12345678, 24 h.
Data set [28] relates to Saccharomyces cerevisiae. In words: Antifungal activity against Saccharomyces cerevisiae ADCDR1 expressing Candida albicans CDR1 efflux pump in YNPG medium containing 1 mg/ml […] after 24 hrs by microdilution method. It counts as functional. As to conditions: ADCDR1, 24 h.
Data set [29] deals with Saccharomyces cerevisiae. In words: Antifungal activity against wild type Saccharomyces cerevisiae ATCC 9763 in YNPG medium containing 1 mg/ml […] after 24 hrs by microdilution method. It counts as functional. As to conditions: ATCC 9763, 24 h.
The subject of data set [30] is Saccharomyces cerevisiae. In words: Antifungal activity against Saccharomyces cerevisiae ADCDR2 expressing Candida albicans CDR2 efflux pump in YNPG medium containing 1 mg/ml […] after 24 hrs by microdilution method. Particulars: ADCDR2, 24 h. The data set is classed as functional.
In data set [31] the test system is Saccharomyces cerevisiae. In words: Antifungal activity against Saccharomyces cerevisiae ADMDR1 expressing Candida albicans MDR1 efflux pump in YNPG medium containing 1 mg/ml […] after 24 hrs by microdilution method. The data set is classed as functional. As to conditions: ADMDR1, 24 h.

Structures are written as SMILES. In brackets after ≈: the same amount, converted by molar mass. Non-standard residues stand in square brackets, D forms with d. Residues, ends and D or L forms follow the SMILES beside them. Phe(3-F) = N[C@@H](Cc1cccc(F)c1)C(=O)O

As for `CC(C)C[C@H](N)C(=O)N[C@@H](Cc1cccc(F)c1)C(=O)O` (H-Leu-[Phe(3-F)]-OH), the MIC in [1] was 256 µg/mL (≈ 864 µM); in data set [2], 64 µg/mL (≈ 216 µM); in data set [3], 8 µg/mL (≈ 27 µM); in [5], 64 µg/mL (≈ 216 µM); in [9] it was 4 µg/mL (≈ 13.5 µM); in data set [12] it was 128 µg/mL (≈ 432 µM). Moreover, the MIC in [16] was found to be 256 µg/mL (≈ 864 µM); in [20], 8 µg/mL (≈ 27 µM); in [23], 64 µg/mL (≈ 216 µM); in data set [26], 256 µg/mL (≈ 864 µM). Besides, the Stability in [4] worked out at 14 nmol/min; in data set [6] it was 20 nmol/min; in [7], 14 nmol/min; in data set [8], 14 nmol/min; in [10] it was 20 nmol/min; in data set [18], 14 nmol/min. The Stability in [21] was 20 nmol/min; in [25], 14 nmol/min. The Drug uptake amounted to 2.37 nmol/min/mg in data set [11]; 0.84 nmol/min/mg in data set [13]; 0.87 nmol/min/mg in data set [14]; 2.23 nmol/min/mg in data set [15]; 1.95 nmol/min/mg in data set [17]; 0.79 nmol/min/mg in [19]. Moreover, the Drug uptake in data set [22] was 1.82 nmol/min/mg; in data set [24], 0.79 nmol/min/mg.

In the case of `NC(Cc1cccc(F)c1)C(=O)O` (stereo unspecified) [M-FLUOROPHENYLALANINE], the MIC amounted to 32 µg/mL (≈ 175 µM) in [27]; 128 µg/mL (≈ 699 µM) in [2]; 16 µg/mL (≈ 87.3 µM) in [28]; 32 µg/mL (≈ 175 µM) in data set [29]; 128 µg/mL (≈ 699 µM) in data set [3]; 128 µg/mL (≈ 699 µM) in data set [5]. The MIC is 16 µg/mL (≈ 87.3 µM) in data set [30], 128 µg/mL (≈ 699 µM) in data set [12], 32 µg/mL (≈ 175 µM) in data set [31] and 256 µg/mL (≈ 1400 µM) in data set [23]. For the same compound, the Drug uptake was 1.86 nmol/min/mg in data set [11], 1.63 nmol/min/mg in data set [13], 2.57 nmol/min/mg in data set [17] and 1.78 nmol/min/mg in data set [19].

`C[C@@H]([C@H](N)C(=O)N[C@H](C(=O)O)[C@H]1O[C@@H](n2ccc(=O)[nH]c2=O)[C@H](O)[C@@H]1O)[C@H](O)c1ccc(O)cn1` [NIKKOMYCIN]: the MIC in data set [1] was 128 µg/mL (≈ 258 µM); in data set [2], 8 µg/mL (≈ 16.1 µM); in [3], 4 µg/mL (≈ 8.07 µM); in [5], 8 µg/mL (≈ 16.1 µM); in [9], 16 µg/mL (≈ 32.3 µM); in [12] it was 16 µg/mL (≈ 32.3 µM). For the same compound, the MIC came to 128 µg/mL (≈ 258 µM) in data set [16], 16 µg/mL (≈ 32.3 µM) in data set [20], 32 µg/mL (≈ 64.6 µM) in [23] and 128 µg/mL (≈ 258 µM) in data set [26]. Moreover, the Stability in data set [6], in [10] and in data set [21] was 0.3 nmol/min each time. Further, the Drug uptake was determined as 0.97 nmol/min/mg in [11]; 0.32 nmol/min/mg in data set [13]; 0.34 nmol/min/mg in data set [14]; 0.88 nmol/min/mg in [15]; 1.08 nmol/min/mg in data set [17]; 0.33 nmol/min/mg in [19]. For the same compound, the Drug uptake in data set [22] was 0.98 nmol/min/mg; in [24] it was 0.32 nmol/min/mg.

The values above are taken from ChEMBL document CHEMBL1649115, “Enhanced susceptibility to antifungal oligopeptides in yeast strains overexpressing ABC multidrug efflux pumps” (Antimicrob Agents Chemother, 2008).
